Source: ChEMBL document CHEMBL1955781, “Structure-activity relationship study of selective benzimidazole-based inhibitors of Cryptosporidium parvum IMPDH” (Bioorg Med Chem Lett, 2012)

Assays:
[1] = molecular target: T1, Inosine-5'-monophosphate dehydrogenase (Cryptosporidium parvum, UniProt Q8T6T2); experiment: Inhibition of recombinant Cryptosporidium parvum IMPDH expressed in Escherichia coli assessed as NADH production preincubated for 5 mins by fluorescence assay in presence of bovine serum albumin
T1 sequence (Q8T6T2 whole entry): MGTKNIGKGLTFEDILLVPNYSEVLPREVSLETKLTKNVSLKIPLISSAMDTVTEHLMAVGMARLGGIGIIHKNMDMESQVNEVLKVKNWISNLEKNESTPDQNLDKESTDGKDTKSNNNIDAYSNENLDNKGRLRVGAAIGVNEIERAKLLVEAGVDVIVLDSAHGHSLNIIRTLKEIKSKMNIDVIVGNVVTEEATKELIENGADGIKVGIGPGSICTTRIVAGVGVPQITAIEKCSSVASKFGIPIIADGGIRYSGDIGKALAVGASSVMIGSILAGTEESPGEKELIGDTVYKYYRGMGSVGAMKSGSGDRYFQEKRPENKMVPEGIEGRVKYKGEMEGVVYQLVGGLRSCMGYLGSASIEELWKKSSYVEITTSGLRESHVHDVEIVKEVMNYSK
Procedure, shortened: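 NADH production was followed at varying inhibitor concentrations, with 0.05% fatty-acid-free bovine serum albumin added to gauge non-specific binding. Values are the mean of three independent determinations unless otherwise flagged.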

[2] = molecular target: Inosine-5'-monophosphate dehydrogenase 2 (Homo sapiens, UniProt P12268); experiment: Inhibition of human IMPDH2
[3] = molecular target: T1, Inosine-5'-monophosphate dehydrogenase; experiment: Inhibition of recombinant Cryptosporidium parvum IMPDH expressed in Escherichia coli assessed as NADH production preincubated for 5 mins by fluorescence assay
Procedure, shortened: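 Enzyme activity was tracked as NADH production across varying inhibitor concentrations. Values are the mean of three independent determinations unless otherwise flagged.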

Cryptosporidium parvum [4] = experiment: Antiparasitic activity against Cryptosporidium parvum infection model; type: functional, organism-based
Toxoplasma gondii [5] = experiment: Antiparasitic activity against wild type Toxoplasma gondii expressing endogenous IMPDH infected in human foreskin fibroblasts assessed as inhibition of parasite proliferation by fluorescence assay; type: functional, organism-based
Procedure, shortened: (§1)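 T. gondii strains carrying a yellow fluorescent protein reporter, grown in hTERT-immortalized human foreskin fibroblasts. Parasite proliferation is followed by fluorescence. Because the parasites grow in the host fibroblasts, the read-out also reflects host cell toxicity.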

Toxoplasma gondii [6] = experiment: Antiparasitic activity against hypoxanthine-guanine-xanthine phosphoribosyltransferase gene knock out Toxoplasma gondii expressing Cryptosporidium parvum IMPDH infected in human foreskin fibroblasts assessed as parasite proliferation by fluorescence assay; type: functional, organism-based; procedure, shortened: as §1
Toxoplasma gondii [7] = experiment: Selectivity ratio of EC50 for wild type Toxoplasma gondii expressing endogenous IMPDH to EC50 for hypoxanthine-guanine-xanthine phosphoribosyltransferase gene knock out Toxoplasma gondii expressing Cryptosporidium parvum IMPDH; type: functional
Cryptosporidium parvum [8] = experiment: Ratio of paromomycin EC50 to compound EC50 for Cryptosporidium parvum infection model; type: functional
[9] = molecular target: Inosine-5'-monophosphate dehydrogenase 1 (Homo sapiens, UniProt P20839); experiment: Inhibition of human IMPDH1
Inosine-5'-monophosphate dehydrogenase 1, sequence (P20839 whole entry): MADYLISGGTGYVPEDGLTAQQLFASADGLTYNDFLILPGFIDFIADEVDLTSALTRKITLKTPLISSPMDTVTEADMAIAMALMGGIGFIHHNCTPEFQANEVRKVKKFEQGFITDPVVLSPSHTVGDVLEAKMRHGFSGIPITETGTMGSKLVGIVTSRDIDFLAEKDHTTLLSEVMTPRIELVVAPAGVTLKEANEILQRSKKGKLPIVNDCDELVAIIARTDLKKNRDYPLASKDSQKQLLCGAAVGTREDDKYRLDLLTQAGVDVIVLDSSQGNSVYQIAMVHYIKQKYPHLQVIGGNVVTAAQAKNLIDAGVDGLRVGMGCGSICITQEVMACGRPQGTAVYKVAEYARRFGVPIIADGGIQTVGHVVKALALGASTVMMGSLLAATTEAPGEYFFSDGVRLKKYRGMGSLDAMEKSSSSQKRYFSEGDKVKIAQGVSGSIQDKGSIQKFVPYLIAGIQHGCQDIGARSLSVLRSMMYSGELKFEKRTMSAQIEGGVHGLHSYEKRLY

Cryptosporidium parvum [10] = experiment: Antiparasitic activity against Cryptosporidium parvum infection model at 0.8 uM; type: functional; settings: read-out: GI

IC50 [2] | IC50 [3] | Structure (SMILES) | IC50 [1] | other results
> 5000 nM | 30 nM | N#Cc1cc(NC(=O)Cn2c(-c3cscn3)nc3ccccc32)ccc1Cl | 60 nM | 
> 5000 nM | 30 nM | O=C(Cn1c(-c2cscn2)nc2ccccc21)Nc1ccc(Cl)c(Cl)c1 | 90 nM | 
> 5000 nM | 5000 nM | Cc1nc2ccccc2n1CC(=O)Nc1ccc(Cl)cc1 |  | 
> 5000 nM | 22 nM | O=C(Cn1c(-c2ccccn2)nc2ccccc21)Nc1ccc(Cl)c(Cl)c1 | 40 nM | 
> 5000 nM | 5000 nM | CS(=O)(=O)c1ccc(NC(=O)Cn2c(-c3cscn3)nc3ccccc32)cc1 |  | 
> 5000 nM | 5000 nM | O=C(Cn1c(-c2cscn2)nc2ccccc21)Nc1ccccc1Cl |  | 
> 5000 nM | 5000 nM | CC(C)c1ccc(NC(=O)Cn2c(-c3cscn3)nc3ccccc32)cc1 |  | 
> 5000 nM |  | O=C(Cn1c(-c2cscn2)nc2ccccc21)NCc1ccc(Cl)cc1 |  | 
> 5000 nM | 140 nM | O=C(Cn1c(-c2cscn2)nc2ccccc21)Nc1ccc(OC(F)(F)F)cc1 |  | 
> 5000 nM | 210 nM | O=C(Cn1c(-c2ccccc2)nc2ccccc21)Nc1ccc(Cl)cc1 | 280 nM | 
> 5000 nM | 80 nM | O=C(Cn1c(-c2ccc[nH]2)nc2ccccc21)Nc1ccc(Cl)cc1 | 120 nM | 
> 5000 nM | 170 nM | O=C(Cn1c(-c2ncco2)nc2ccccc21)Nc1ccc(Cl)cc1 | 230 nM | 
> 5000 nM | 120 nM | O=C(Cn1c(-c2cscn2)nc2ccccc21)Nc1ccc(Cl)cc1 | 200 nM | 
 |  | NC[C@@H]1O[C@H](O[C@H]2[C@@H](O)[C@H](O[C@@H]3[C@@H](O)[C@H](N)C[C@H](N)[C@H]3O[C@H]3O[C@H](CO)[C@@H](O)[C@H](O)[C@H]3N)O[C@@H]2CO)[C@H](N)[C@@H](O)[C@@H]1O [PAROMOMYCIN] |  | EC50 (Cryptosporidium parvum [4]): 65000 nM
> 5000 nM | 450 nM | O=C(Cn1c(-c2ccc(Cl)cc2)nc2ccccc21)Nc1ccc(Cl)cc1 |  | 
> 50000 nM |  | COc1ccc(NC(=O)Cn2c(-c3cscn3)nc3ccccc32)cc1 |  | IC50 [9]: > 50000 nM
> 5000 nM | 370 nM | N#Cc1ccc(NC(=O)Cn2c(-c3cscn3)nc3ccccc32)cc1 |  | 
> 5000 nM | 490 nM | O=C(Cn1c(-c2cscn2)nc2ccccc21)Nc1cccc(Cl)c1 | 1430 nM | 
> 5000 nM | 120 nM | CSc1ccc(NC(=O)Cn2c(-c3cscn3)nc3ccccc32)cc1 | 69 nM | 
> 5000 nM | 30 nM | O=C(Cn1c(-c2nccs2)nc2ccccc21)Nc1ccc(Cl)cc1 | 50 nM | 
> 5000 nM | 240 nM | CC(C(=O)Nc1ccc(Cl)c(Cl)c1)n1c(-c2cscn2)nc2ccccc21 (stereo unspecified) | 300 nM | 
> 5000 nM | 60 nM | O=C(Cn1c(-c2cscn2)nc2ccccc21)Nc1ccc(Br)cc1 |  | 

Structure (SMILES) | IC50 [2] | IC50 [3] | IC50 [1] | other results
O=C(Cn1c(-c2cscn2)nc2ccccc21)Nc1ccc(Cl)c2ccccc12 | > 5000 nM | 5000 nM |  | 
O=C(Cn1c(-c2ccccn2)nc2ccccc21)Nc1ccc(Cl)cc1 | > 5000 nM | 43 nM | 90 nM | 
O=C(Cn1c(-c2ccc(F)cc2)nc2ccccc21)Nc1ccc(Cl)cc1 | > 5000 nM | 870 nM | 1300 nM | 
CC(C)C(C(=O)Nc1ccc(Cl)cc1)n1c(-c2cscn2)nc2ccccc21 (stereo unspecified) | > 5000 nM | 5000 nM |  | 
O=C(Cn1c(-c2nccs2)nc2ccccc21)Nc1ccc(Cl)c(Cl)c1 | > 5000 nM | 18 nM | 50 nM | EC50 (Cryptosporidium parvum [4]): 1700 nM; EC50 (Toxoplasma gondii [5]): 3000 nM; EC50 (Toxoplasma gondii [6]): 700 nM; Ratio EC50 (Toxoplasma gondii [7]): 5; Ratio EC50 (Cryptosporidium parvum [8]): 2
CC(C(=O)Nc1ccc(Cl)cc1)n1c(-c2cscn2)nc2ccccc21 (stereo unspecified) | > 5000 nM | 60 nM | 80 nM | 
CC(C(=O)Nc1ccc(Cl)cc1)n1c(-c2nccs2)nc2ccccc21 (stereo unspecified) | > 5000 nM | 23 nM | 30 nM | 
N#Cc1cc(NC(=O)Cn2c(-c3ccccn3)nc3ccccc32)ccc1Cl | > 5000 nM | 22 nM | 40 nM | 
Cn1cc(-c2nc3ccccc3n2CC(=O)Nc2ccc(Cl)cc2)cn1 | > 5000 nM | 35 nM | 42 nM | 
O=C(Cn1c(-c2nccs2)nc2ccccc21)Nc1ccc(Br)cc1 | > 5000 nM | 28 nM | 27 nM | EC50 (Cryptosporidium parvum [4]): 700 nM; EC50 (Toxoplasma gondii [5]): > 23000 nM; EC50 (Toxoplasma gondii [6]): 300 nM
O=C(Cn1c(-c2cncs2)nc2ccccc21)Nc1ccc(Cl)cc1 | > 5000 nM | 35 nM | 60 nM | 
O=C(Cn1c(-c2cscn2)nc2ccccc21)Nc1ccc(F)cc1 | > 5000 nM | 900 nM |  | 
O=C(Cn1c(-c2cccs2)nc2ccccc21)Nc1ccc(Cl)cc1 | > 5000 nM | 20 nM | 60 nM | 
O=C(Cn1c(-c2ccccn2)nc2ccccc21)Nc1ccc2ccccc2c1 | > 5000 nM |  | 14 nM | EC50 (Toxoplasma gondii [5]): 2700 nM; EC50 (Toxoplasma gondii [6]): 300 nM
O=C(Cn1c(-c2cscn2)nc2ccccc21)Nc1ccc(C(F)(F)F)cc1 | > 5000 nM | 220 nM | 330 nM | 
O=C(Cn1c(-c2nccs2)nc2ccccc21)Nc1ccc2ccccc2c1 | > 5000 nM | 8 nM | 20 nM | inhibition of growth at 0.8 µM (Cryptosporidium parvum [10]): 80%; EC50 (Cryptosporidium parvum [4]): < 800 nM; EC50 (Toxoplasma gondii [5]): 17000 nM; EC50 (Toxoplasma gondii [6]): 500 nM; Ratio EC50 (Toxoplasma gondii [7]): 30; Ratio EC50 (Cryptosporidium parvum [8]): 2
O=C(Cn1c(-c2cscn2)nc2ccccc21)Nc1ccc2ccccc2c1 | > 5000 nM | 7 nM | 20 nM | EC50 (Cryptosporidium parvum [4]): 900 nM; EC50 (Toxoplasma gondii [5]): 5000 nM; EC50 (Toxoplasma gondii [6]): 600 nM; Ratio EC50 (Toxoplasma gondii [7]): 9; Ratio EC50 (Cryptosporidium parvum [8]): 2
